Screening data from PubChem BioAssay.
XiGFP reactiv – activators of X-chromosome reactivation in mouse fibroblasts | XiGFP mouse fibroblasts, % GFP-positive cells imaging, 3 d; cells co-treated with 5-aza-dC sensitizer; scaled so ellipticine positive control = 100% | activation, % at 7.58 µM | actives 0.055% (n = 360,000) | AID 743238;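 active = mean normalized replicate activation at least 10% and every replicate at or above 10%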;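 note: 0% = median of on-plate neutral control wells and 100% = ellipticine 6 µM median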
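Material: XiGFP fibroblasts, SV40-immortalized. Buffer or medium: DMEM plus 5-aza-dC sensitizer. Compound: single concentration per compound, delivered by pin transfer. Times: 3 days compound exposure. Controls: ellipticine 6 µM.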
esBAF inh – blocks esBAF chromatin remodeling in mouse ES cells; Bmi1-luciferase knock-in reporter, 24 h; 100% = twice the neutral-well signal; reporter increase, % at 12.5 µM; actives 2% (n = 350,000); AID 602393; in the data active = activation above about 40%;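 note: 0% = median of the plate's neutral control wells and 100% = double that signal; a rise in the Bmi1 reporter signal indicates esBAF inhibition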
MITF act – increases MITF-driven TRPM1 promoter luciferase signal; SK-MEL-5 TRPM1-promoter luciferase, 24 h; % of positive control, neutral wells = 0; AID 588334; activation, % at 12.5 µM; actives 0.75% (n = 300,000);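 active = mean activation of at least 80% with every replicate also reaching 80%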;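 note: 0% = neutral control wells and 100% = parthenolide positive control wells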
Wnt bcat act – activates Wnt/beta-catenin signaling in a reporter cell assay | actives 1.2% (n = 300,000) | activator, plate reader | activation, % at 9.35 µM | AID 743398; in the data active = activation above about 30%, passing the limit was not always enough;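 note: 0% = neutral control wells and 100% = positive control wells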
Vif imaging – inhibitors of HIV Vif | AID 602346 | inhibition, % at 7.49 µM | HEK293T cells, Vif self-association by quenched fluorescence, imaging, 24 h | actives 0.35% (n = 340,000); in the data active = inhibition above about 50%, passing the limit was not always enough
Numbers without * were called inactive. Rows were chosen to be rich in hits. Some 2.6% of all compounds tested hit in one or more screens of this group.

How did O=C(Nc1cccc(-c2csc(Nc3ccccc3)n2)c1)c1ccccc1 do in these assays?
XiGFP reactiv: 1; esBAF inh: 57*; MITF act: 106*; Wnt bcat act: 27; Vif imaging: -11

How did Cc1cc(/C=N\NC(=O)c2cccs2)c(C)n1-c1ccc2ncccc2c1 do in these assays?
esBAF inh: 72*; MITF act: 72; Wnt bcat act: 2; Vif imaging: -14

Results for O=S(=O)(Cc1cc(-c2ccc(Cl)cc2)no1)c1ccccc1 ?
esBAF inh: 51*; MITF act: inconclusive; Wnt bcat act: -4; Vif imaging: 4

Results for Clc1ccc(CONc2ncnc3nonc23)c(Cl)c1 ?
XiGFP reactiv: 0; esBAF inh: 53*; MITF act: 50; Wnt bcat act: 11; Vif imaging: -10

Results for COc1cccc(CNC(=O)C[C@@H]2C=C[C@@H](NC(=O)C3CCOCC3)[C@H](CO)O2)c1 ?
XiGFP reactiv: 0; esBAF inh: 5

What do the screens show for `CCN(CC)S(=O)(=O)c1ccc(NC(=O)c2ccccn2)cc1`?
esBAF inh: 48*; MITF act: 69; Wnt bcat act: 22; Vif imaging: 4

How did CN(C)CCCNc1ncnc2scc(-c3ccccc3)c12 do in these assays?
XiGFP reactiv: 0; MITF act: 1; Wnt bcat act: 40*; Vif imaging: -4

How did CCOC(=O)c1c(C)[nH]c(-c2csc(N)n2)c1C do in these assays?
XiGFP reactiv: 2; MITF act: 0; Wnt bcat act: -6; Vif imaging: 112*

What do the screens show for `CC(C)c1ccc2nc(NC(=O)C3CC3)sc2c1`?
XiGFP reactiv: 0; esBAF inh: 57*; MITF act: 60; Wnt bcat act: 58*; Vif imaging: -18

Results for COCCSc1nnc(NS(=O)(=O)c2ccccc2)s1 ?
XiGFP reactiv: 0; esBAF inh: 2; MITF act: 6; Wnt bcat act: 1; Vif imaging: 56*

What do the screens show for `Oc1[nH]c2ccc(Br)cc2c1N=Nc1ccc(C(F)(F)F)cn1`?
XiGFP reactiv: 0; esBAF inh: -2; MITF act: -25; Wnt bcat act: -2; Vif imaging: -13

What do the screens show for `O=C(COC(=O)COc1ccccc1[N+](=O)[O-])Nc1ccc2c(c1)OCO2`?
XiGFP reactiv: 0; esBAF inh: 2; MITF act: -5; Wnt bcat act: 2; Vif imaging: -2

What do the screens show for `COc1ccc(/C=C/C(=O)c2cc(F)ccc2OC(=O)c2ccccc2OC)cc1OC`?
XiGFP reactiv: 0; MITF act: -50; Wnt bcat act: 0; Vif imaging: 91*

Results for CC(C=NNc1ccc([N+](=O)[O-])cn1)=Cc1ccccc1 ?
XiGFP reactiv: 0; esBAF inh: -8; MITF act: 78; Wnt bcat act: 64*; Vif imaging: 17

What do the screens show for `O=C(Nc1ncc(Cc2ccccc2)s1)C1COc2ccccc2O1` (centres undefined)?
esBAF inh: 53*; MITF act: inconclusive

What do the screens show for `COc1ccc(-c2nc3ccc([N+](=O)[O-])cc3[nH]2)cc1`?
XiGFP reactiv: 0; MITF act: 47; Wnt bcat act: 50*; Vif imaging: inconclusive

How did CSc1nc2ccc(NC(=O)c3cc4ccccc4o3)cc2s1 do in these assays?
XiGFP reactiv: 0; MITF act: 54; Wnt bcat act: 58*; Vif imaging: 5

What do the screens show for `CO[C@H]1CN(C)C(=O)c2ccc(NC(=O)c3ccccc3F)cc2OC[C@H](C)N(CC2CC2)C[C@@H]1C`?
XiGFP reactiv: 0

What do the screens show for `Cc1ccc(C)c(OCc2nc(-c3cccnc3)no2)c1`?
esBAF inh: 16; MITF act: 35

What do the screens show for `O=C(Cc1ccccn1)N[C@H]1CC[C@@H](CCn2cc(-c3cccnc3)nn2)O[C@H]1CO`?
XiGFP reactiv: 1; esBAF inh: 0

What do the screens show for `COCC1CCN(C(=O)c2cc(COc3ccc(C)c(C)c3)on2)C1` (centres undefined)?
XiGFP reactiv: 0; esBAF inh: 1; MITF act: 6; Wnt bcat act: 1; Vif imaging: 5

How did Cc1ccccc1NC(=O)Nc1ccc2c(c1)CCC2 do in these assays?
XiGFP reactiv: 0; esBAF inh: 72*; MITF act: 75; Wnt bcat act: -1; Vif imaging: -8

How did CSc1nnc(-c2ccc(Cl)cc2Cl)o1 do in these assays?
esBAF inh: 51*; MITF act: 51; Vif imaging: 0

Results for CN1CCN(C(=O)C[C@@H]2C=C[C@H](NC(=O)Cc3ccccn3)[C@@H](CO)O2)CC1 ?
XiGFP reactiv: 0; esBAF inh: -6

Results for Cn1c2ccccc2c(=O)c2ccc(NCc3ccc4c(c3)OCO4)cc21 ?
XiGFP reactiv: 0; esBAF inh: 44*; MITF act: 20; Wnt bcat act: 6

Results for Cc1ccc(S(=O)(=O)N(C)C[C@@H]2Oc3c(NS(=O)(=O)c4ccc(F)cc4)cccc3C(=O)N([C@H](C)CO)C[C@H]2C)cc1 ?
XiGFP reactiv: 0; esBAF inh: 1

How did C[C@H]1CCCCO[C@H](CN(C)C(=O)Nc2cccc3ccccc23)[C@@H](C)CN([C@@H](C)CO)C(=O)c2cc(NS(=O)(=O)c3cn(C)cn3)ccc2O1 do in these assays?
XiGFP reactiv: 0; esBAF inh: 3

Results for Cc1ccc(-c2nc3ccccc3[nH]2)cc1NC(=O)c1ccc2c(c1)OCO2 ?
esBAF inh: 45*; MITF act: 28; Vif imaging: 5

What do the screens show for `O=C(NCc1ccc(Cl)cc1)C(=O)c1cn(CC(=O)N2CCOCC2)c2ccccc12`?
XiGFP reactiv: 0; esBAF inh: 12; MITF act: 9; Wnt bcat act: 5; Vif imaging: -5

Results for CCCNC(=O)N1[C@@H]2c3ccc(-c4ccc(F)cc4)c(=O)n3C[C@@H]2[C@@H](CO)[C@@H]1C(=O)N1CCCCC1 ?
XiGFP reactiv: 0; esBAF inh: -1

How did NC(=O)c1ccccc1N/C=C/C(=O)c1ccc(F)cc1 do in these assays?
esBAF inh: 31; MITF act: 48; Wnt bcat act: 54*

What do the screens show for `COc1ccccc1C1=NOC(C)(c2sc(-c3ccc(Cl)cc3)nc2C)C1` (centres undefined)?
XiGFP reactiv: 0; esBAF inh: 43*; MITF act: 37; Wnt bcat act: 2; Vif imaging: -2

Results for COc1cc(-c2nnc(COc3ccc(Cl)cc3C)o2)cc(OC)c1OC ?
esBAF inh: -4; MITF act: 2; Wnt bcat act: -5; Vif imaging: inconclusive

How did CCCN(Cc1ccc(C)cc1)C(=O)c1ccc(CNS(=O)(=O)c2ccc(C(C)=O)cc2)cc1 do in these assays?
XiGFP reactiv: 0; esBAF inh: 62*; MITF act: inconclusive; Wnt bcat act: 2; Vif imaging: 7

Results for COc1ccc(C/C(C)=N/NC(=S)Nc2ccc(Cl)cc2)cc1 ?
XiGFP reactiv: 0; esBAF inh: -3; MITF act: 2; Wnt bcat act: 10; Vif imaging: -6
